This note sets out measurements from ChEMBL document CHEMBL4665627 (Eur J Med Chem, 2019).

As usually defined, the MIC is the least concentration at which growth counts as inhibited. As a reminder, the inhibition is the percentage by which the read-out fell short of the control. A low value points to little suppression.

Test [1] deals with Candida albicans. Put plainly: Antifungal activity against Candida albicans assessed as inhibition of fungal growth after 24 hrs by CLSI protocol based two fold serial dilution method. It is filed as functional. Put shortly:
(§1)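 Two-fold serial broth dilution in 96-well plates following CLSI; MIC (mM) taken as the lowest concentration giving complete growth inhibition; MIC values from three independent experiments.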

Another test concerns Acinetobacter baumannii. Description: Antibacterial activity against Acinetobacter baumannii assessed as inhibition of bacterial growth after 24 hrs by CLSI protocol based two fold serial dilution method. It is filed as functional. Put shortly:
as §1

The test system of test [2] is Staphylococcus aureus. Description: Antibacterial activity against methicillin-resistant Staphylococcus aureus N315 assessed as inhibition of bacterial growth after 24 hrs by CLSI protocol based two fold serial dilution method. It is filed as functional.
Another test deals with Enterococcus faecalis. Put plainly: Antibacterial activity against Enterococcus faecalis assessed as inhibition of bacterial growth after 24 hrs by CLSI protocol based two fold serial dilution method. It is filed as functional. Put shortly:
as §1

Another test concerns Saccharomyces cerevisiae. Description: Inhibition of Saccharomyces cerevisiae CGMCC 2.145 chitin synthase at 300 ug/ml using GlcNAc and UDP-GlcNAc as substrate incubated for 60 mins by microplate reader analysis relative to control. To be noted: dose 300.0 µg/ml. The method, boiled down: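 Chitin synthase inhibition ratio measured at 300 µg/mL test compound, relative to untreated control.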

Test [3] relates to Staphylococcus aureus. Put plainly: Antibacterial activity against Staphylococcus aureus ATCC 25923 assessed as inhibition of bacterial growth after 24 hrs by CLSI protocol based two fold serial dilution method. It is filed as functional. Put shortly: as §1
For test [4], the system named is Klebsiella pneumoniae. Put plainly: Antibacterial activity against Klebsiella pneumoniae assessed as inhibition of bacterial growth after 24 hrs by CLSI protocol based two fold serial dilution method. It is filed as functional. The method, boiled down:
as §1

Test [5] has as its system Escherichia coli. Put plainly: Antibacterial activity against Escherichia coli ATCC 25922 assessed as inhibition of bacterial growth after 24 hrs by CLSI protocol based two fold serial dilution method. It is filed as functional. The method, boiled down:
as §1

For test [6], the system named is Candida albicans. Description: Antifungal activity against Candida albicans ATCC 90023 assessed as inhibition of fungal growth after 24 hrs by CLSI protocol based two fold serial dilution method. It is filed as functional. Put shortly:
as §1

For test [7], the system named is Escherichia coli. Description: Antibacterial activity against Escherichia coli assessed as inhibition of bacterial growth after 24 hrs by CLSI protocol based two fold serial dilution method. It is filed as functional. The method, boiled down: as §1
For the next test, the system named is Candida tropicalis. Description: Antifungal activity against Candida tropicalis assessed as inhibition of fungal growth after 24 hrs by CLSI protocol based two fold serial dilution method. It is filed as functional. Put shortly:
as §1

Test [8] concerns Staphylococcus aureus. Put plainly: Antibacterial activity against Staphylococcus aureus ATCC 29213 assessed as inhibition of bacterial growth after 24 hrs by CLSI protocol based two fold serial dilution method. It is filed as functional.
The test system of test [9] is Pseudomonas aeruginosa. Put plainly: Antibacterial activity against Pseudomonas aeruginosa ATCC 27853 assessed as inhibition of bacterial growth after 24 hrs by CLSI protocol based two fold serial dilution method. It is filed as functional. Put shortly: as §1
For test [10], the system named is Staphylococcus aureus. Description: Antibacterial activity against Staphylococcus aureus assessed as inhibition of bacterial growth after 24 hrs by CLSI protocol based two fold serial dilution method. It is filed as functional. Put shortly:
as §1

The next test has as its system Candida parapsilosis. Description: Antifungal activity against Candida parapsilosis ATCC 22019 assessed as inhibition of fungal growth after 24 hrs by CLSI protocol based two fold serial dilution method. It is filed as functional. The settings on record: Lodderomyces parapsilosis. Put shortly: as §1
The test system of test [11] is Pseudomonas aeruginosa. Put plainly: Antibacterial activity against Pseudomonas aeruginosa assessed as inhibition of bacterial growth after 24 hrs by CLSI protocol based two fold serial dilution method. It is filed as functional. Put shortly: as §1
For another test, the system named is Aspergillus fumigatus. Description: Antifungal activity against Aspergillus fumigatus assessed as inhibition of fungal growth after 24 hrs by CLSI protocol based two fold serial dilution method. It is filed as functional. The method, boiled down:
as §1

In test [12] the test system is Klebsiella pneumoniae. Description: Potentiation of 2-(4-(3-(2-aminothiazol-4-yl)-1-ethyl-6-fluoro-4-oxo-1,4-dihydroquinolin-7-yl)piperazin-1-yl)acetonitrile-induced antibacterial activity against Klebsiella pneumoniae assessed as fold reduction in 2-(4-(3-(2-aminothiazol-4-yl)-1-ethyl-6-fluoro-4-oxo-1,4-dihydroquinolin-7-yl)piperazin-1-yl)acetonitrile MIC by CLSI protocol based two fold serial dilution method. It is filed as functional.

Test [13] relates to Staphylococcus aureus. Description: Antibacterial activity against Staphylococcus aureus assessed as bacterial growth inhibition in presence of 2-(4-(3-(2-aminothiazol-4-yl)-1-ethyl-6-fluoro-4-oxo-1,4-dihydroquinolin-7-yl)piperazin-1-yl)acetonitrile by CLSI protocol based two fold serial dilution method. It is filed as functional.
The subject of test [14] is Escherichia coli. Put plainly: Antibacterial activity against Escherichia coli assessed as bacterial growth inhibition in presence of 2-(4-(3-(2-aminothiazol-4-yl)-1-ethyl-6-fluoro-4-oxo-1,4-dihydroquinolin-7-yl)piperazin-1-yl)acetonitrile by CLSI protocol based two fold serial dilution method. It is filed as functional. Put shortly:
as §1

The test system of test [15] is Staphylococcus aureus. Description: Antibacterial activity against methicillin-resistant Staphylococcus aureus assessed as bacterial growth inhibition in presence of 2-(4-(3-(2-aminothiazol-4-yl)-1-ethyl-6-fluoro-4-oxo-1,4-dihydroquinolin-7-yl)piperazin-1-yl)acetonitrile by CLSI protocol based two fold serial dilution method. It is filed as functional. The method, boiled down: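 Checkerboard-type pairing, with each agent tested alone and combined by CLSI two-fold serial dilution. MICs are from three independent experiments. FIC index = (MIC of A combined/MIC of A alone) + (MIC of B combined/MIC of B alone). An index ≤1 is read as synergistic and 1–2 as additive.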

For test [16], the system named is Klebsiella pneumoniae. Put plainly: Antibacterial activity against Klebsiella pneumoniae assessed as bacterial growth inhibition in presence of 2-(4-(3-(2-aminothiazol-4-yl)-1-ethyl-6-fluoro-4-oxo-1,4-dihydroquinolin-7-yl)piperazin-1-yl)acetonitrile by CLSI protocol based two fold serial dilution method. It is filed as functional. Put shortly: as §1

≈ marks a conversion by molar mass, not a printed value.

As for `CCN(CC)C(=O)CN1CCN(c2cc3c(cc2F)c(=O)c(-c2csc(N)n2)cn3CC)CC1`, the MIC stood at 66 µM (≈ 32.1 µg/mL) with Candida albicans [1]; 16 µM (≈ 7.79 µg/mL) in the test with Acinetobacter baumannii; 66 µM (≈ 32.1 µg/mL) in the test with Staphylococcus aureus [2]; 132 µM (≈ 64.2 µg/mL) in the test on Enterococcus faecalis; 16 µM (≈ 7.79 µg/mL) in the test on Staphylococcus aureus [3]; 263 µM (≈ 128 µg/mL) in the test with Klebsiella pneumoniae [4]. Further, the MIC in the test on Escherichia coli [5] was 66 µM (≈ 32.1 µg/mL); in the test on Candida albicans [6], 66 µM (≈ 32.1 µg/mL); in the test with Escherichia coli [7], 66 µM (≈ 32.1 µg/mL); in the test on Candida tropicalis, 132 µM (≈ 64.2 µg/mL); in the test on Staphylococcus aureus [8] it was 66 µM (≈ 32.1 µg/mL); in the test with Pseudomonas aeruginosa [9], 132 µM (≈ 64.2 µg/mL). Also, the MIC with Staphylococcus aureus [10] came to 137 µM (≈ 66.7 µg/mL); in the test with Candida parapsilosis, 132 µM (≈ 64.2 µg/mL); with Pseudomonas aeruginosa [11], 132 µM (≈ 64.2 µg/mL); in the test on Aspergillus fumigatus, 66 µM (≈ 32.1 µg/mL). For the same compound, the inhibition with Saccharomyces cerevisiae was determined as 49.1%.

On to `CCn1cc(-c2csc(N)n2)c(=O)c2cc(F)c(N3CCN(C(C)=O)CC3)cc21`, for which the MIC with Candida albicans [1] came out at 19 µM (≈ 7.89 µg/mL); in the test on Acinetobacter baumannii, 39 µM (≈ 16.2 µg/mL); in the test on Staphylococcus aureus [2], 77 µM (≈ 32 µg/mL); with Enterococcus faecalis, 39 µM (≈ 16.2 µg/mL); in the test with Staphylococcus aureus [3], 39 µM (≈ 16.2 µg/mL); with Klebsiella pneumoniae [4], 39 µM (≈ 16.2 µg/mL). In addition, the MIC in the test with Escherichia coli [5] turned out to be 39 µM (≈ 16.2 µg/mL); with Candida albicans [6], 19 µM (≈ 7.89 µg/mL); with Escherichia coli [7], 77 µM (≈ 32 µg/mL); in the test on Candida tropicalis, 77 µM (≈ 32 µg/mL); in the test on Staphylococcus aureus [8], 19 µM (≈ 7.89 µg/mL); in the test on Pseudomonas aeruginosa [9] it was 10 µM (≈ 4.15 µg/mL). In addition, the MIC stood at 77 µM (≈ 32 µg/mL) with Staphylococcus aureus [10], 39 µM (≈ 16.2 µg/mL) in the test with Candida parapsilosis, 39 µM (≈ 16.2 µg/mL) in the test with Pseudomonas aeruginosa [11] and 19 µM (≈ 7.89 µg/mL) in the test on Aspergillus fumigatus. This compound yielded an inhibition in the test on Saccharomyces cerevisiae of 71.1%.

In the case of `CCCCN1CCN(c2cc3c(cc2F)c(=O)c(-c2csc(N)n2)cn3CC)CC1`, the MIC stood at 149 µM (≈ 64 µg/mL) in the test on Candida albicans [1]; 19 µM (≈ 8.16 µg/mL) in the test with Acinetobacter baumannii; 149 µM (≈ 64 µg/mL) in the test with Staphylococcus aureus [2]; 75 µM (≈ 32.2 µg/mL) in the test on Enterococcus faecalis; 9 µM (≈ 3.87 µg/mL) with Staphylococcus aureus [3]; 5 µM (≈ 2.15 µg/mL) in the test with Klebsiella pneumoniae [4]. Further, the MIC in the test on Escherichia coli [5] stood at 37 µM (≈ 15.9 µg/mL); with Candida albicans [6], 149 µM (≈ 64 µg/mL); with Escherichia coli [7], 149 µM (≈ 64 µg/mL); in the test on Candida tropicalis, 9 µM (≈ 3.87 µg/mL); with Staphylococcus aureus [8] it was 19 µM (≈ 8.16 µg/mL); with Pseudomonas aeruginosa [9], 75 µM (≈ 32.2 µg/mL). The MIC was 75 µM (≈ 32.2 µg/mL) with Staphylococcus aureus [10], 19 µM (≈ 8.16 µg/mL) with Candida parapsilosis, 298 µM (≈ 128 µg/mL) with Pseudomonas aeruginosa [11] and 9 µM (≈ 3.87 µg/mL) in the test on Aspergillus fumigatus. This compound gave an inhibition in the test with Saccharomyces cerevisiae of 41.4%.

As to `CC(=O)OCC1=C(C(=O)O)N2C(=O)[C@@H](NC(=O)CS/C(=N/C(C)C)NC(C)C)[C@H]2SC1`, the “fold change (FC)” value in the test with Klebsiella pneumoniae [12] is on record as 5. In addition, the MIC with Staphylococcus aureus [13] was found to be 4 µM; in the test with Staphylococcus aureus [2], 4 µM (≈ 1.89 µg/mL); with Escherichia coli [14] it was 8 µM; in the test with Klebsiella pneumoniae [4] it was 4 µM (≈ 1.89 µg/mL); in the test on Staphylococcus aureus [15], 2 µM; in the test with Klebsiella pneumoniae [16], 2 µM. The MIC turned out to be 17 µM (≈ 8.03 µg/mL) in the test with Escherichia coli [7] and 34 µM (≈ 16.1 µg/mL) with Staphylococcus aureus [10].
